Screening data from PubChem BioAssay.
M1 antag – antagonists of rat M1 muscarinic receptor. CHO-M1 cells, Fluo-4 calcium, ACh EC80 antagonist mode; stronger effect = lower value. B-score at 10 µM. 64,000 compounds, 3.4% hits;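 active = calcium fluorescence response, raw or row-and-column corrected B-score, differing from the plate sample mean either way at a set confidence level, mostly lower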
TNAP act mid DEA – human TNAP enzyme activators, primary screen, biochemical, luminescent, intermediate phosphate acceptor level; Alkaline phosphatase, tissue-nonspecific isozyme (Homo sapiens), P05186; purified TNAP, CDP-star luminescence, 100 mM DEA, 30 min; stronger effect = higher value; scale: 0 levamisole-inhibited, 1 vehicle-only enzyme; activation factor at 20 µM; 64,000 tested, under 10 active; AID 813, 2007;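 active = activation factor of at least 2 at 20 µM, relative to controls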
Target sequence (P05186 whole entry, looked up): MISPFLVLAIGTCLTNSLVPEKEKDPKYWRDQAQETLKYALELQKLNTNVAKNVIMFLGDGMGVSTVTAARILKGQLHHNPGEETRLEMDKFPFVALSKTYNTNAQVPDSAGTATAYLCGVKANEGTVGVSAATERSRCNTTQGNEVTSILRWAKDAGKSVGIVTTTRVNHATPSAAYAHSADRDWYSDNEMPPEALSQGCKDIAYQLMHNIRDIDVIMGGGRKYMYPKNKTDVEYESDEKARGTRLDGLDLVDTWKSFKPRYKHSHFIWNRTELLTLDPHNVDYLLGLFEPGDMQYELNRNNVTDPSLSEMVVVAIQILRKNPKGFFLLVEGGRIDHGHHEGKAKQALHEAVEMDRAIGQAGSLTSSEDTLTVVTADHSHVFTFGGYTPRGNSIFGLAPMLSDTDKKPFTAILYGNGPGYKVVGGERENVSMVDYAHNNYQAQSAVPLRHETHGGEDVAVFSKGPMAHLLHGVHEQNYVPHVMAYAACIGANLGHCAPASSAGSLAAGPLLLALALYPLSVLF
M1 ag – M1 muscarinic receptor agonists, primary screen, CHO-M1 cells, Fluo-4 calcium, agonist mode; Fluo-4 calcium fluorescence; stronger effect = higher value; B-score at 10 µM; 64,000 compounds, 3% hits; Muscarinic acetylcholine receptor M1;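 active = fluorescence rise, raw or as B-score row- and column-corrected plate score, outside the 99.7% band of its plate's samples, either direction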
S1P1 ag pot – S1P1 agonists and agonism potentiators, primary screen, cell-based, primary and confirmation screens, CRE-bla reporter. S1P1 CRE-bla cells, forskolin, beta-lactamase FRET, potentiator mode; S1P1 agonist co-added at EC20, 2 nM; 100% = saturating reference agonist, 0% = basal. activation, % at 9.5 µM. 56,000 compounds, 0.57% hits;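 active = activation above a cutoff set at the mean activation of all tested compounds plus 3 SD, cut at about 54% in these data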;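 note: forskolin at 4 µM as EC80 and the EC20 agonist is SEW2871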
S1P3 ag – human S1P3 receptor agonists, primary screen, cell-based, primary and confirmation, NFAT-BLA reporter | activation, % at 4.5 µM | AID 373, 2006 | Sphingosine 1-phosphate receptor 3 (Homo sapiens), Q99500 | 60,000 compounds, 0.1% hits | S1P3 NFAT-BLA reporter cells, agonism, FRET ratio; relative to 1 µM S1P, basal subtracted;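 active = activation above the screen-wide mean plus 3 SD, cut at about 4.5% in these data, passing the limit was not always enough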
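Assay system: stable CHO line with human S1P3, Gα16, NFAT-BLA reporter; Detection: FRET β-lactamase substrate fluorescence, excitation 405 nm, 460/535 nm emission ratio, background-subtracted; Read-out: percent activation versus median 1 µM S1P response, basal-subtracted, per plate; Incubation: cells plated overnight, compound 4 h 37 °C, substrate 2 h RT.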
D1 allo mod – D1 CRE-luciferase signal change, two-sided – cell-based, HEK293 D1, dopamine EC30, D1 allosteric modulator project, primary screen; D(1A) dopamine receptor (Homo sapiens), P21728; dopamine EC30 potentiation; actives deviate in either direction; B-score at 10 µM; 58,000 compounds, 5.9% hits; AID 641, 2007;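 active = luminescence count or its row- and column-corrected plate score outside the 99.7% band of the plate's sample wells, on either side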
D1 mod confirm – D1 receptor positive allosteric modulators, retest, confirmation, cell-based, HEK293 D1, CRE-luciferase, duplicate; shares compounds with D1 allo mod; dopamine EC30 potentiation; stronger effect = higher value; luminescence at 10 µM; 2,200 compounds, 88% hits;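 active = luminescence in either of two replicates above the same-plate mean plus 3 SD of the low-dose dopamine control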
D1 ag no DA – D1 receptor agonism without dopamine, confirmation, mechanism study for D1 allosteric modulator project, cell-based, HEK293 D1, CRE-luciferase, secondary assay 1 | shares compounds with D1 allo mod | luminescence, no dopamine; stronger effect = higher value | luminescence at 10 µM | 1,900 compounds, 0.8% hits; in the data active = luminescence above about 3900
Isoprot counter – isoproterenol response counter-screen activity for D1 modulators; luminescence at 10 µM; HEK293 D1 CRE-luciferase, isoproterenol EC30 counter-screen; stronger effect = higher value; 2,200 compounds, 63% hits; shares compounds with D1 allo mod;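 active = luminescence in either replicate above plate mean of wells with a partly effective reference agonist dose plus 3 SD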;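 note: isoproterenol raises cAMP through native beta-adrenoceptor Gs so signal bypasses D1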
Of the large screens only hits and unclear results are named; the others gave an inactive call (follow-up assays come after a bar, where shown). Compounds with a hit are over-represented: about 11% of the library has one in this group of screens.

CCOC(=O)C1=C(C)NC(=O)NC1c1ccc(NC(C)=O)cc1 (stereo not given)	none
N#Cc1nc(N2CCOCC2)nc(N2CCOCC2)n1	D1 allo mod 5.06 | D1 mod confirm 12340 | D1 ag no DA inactive | Isoprot counter 3540
CCOC(=O)CSC(CC)C(=O)Nc1nnc(CC)s1 (stereo not given)	none
CCCCn1c(NC(=O)CC)c(C#N)c2nc3ccccc3nc21	D1 allo mod 7.18 | D1 mod confirm 14868 | D1 ag no DA inactive | Isoprot counter 3520
COc1ccccc1CC(=O)N1CCCC1	none (no result: S1P1 ag pot)
CCn1ncc(C2=NOC(C(=O)NCc3ccccc3)C2)c1C (stereo not given)	D1 allo mod 7.67 | D1 mod confirm 12364 | D1 ag no DA inactive | Isoprot counter inactive
N#Cc1cc2ccccc2nc1SCc1ccccn1	D1 allo mod 4.4 | D1 mod confirm 8624 | Isoprot counter 3144
CCn1ncc(C2=NOC(C(=O)NCc3ccc(OC)cc3)C2)c1C (stereo not given)	none
O=C(O)c1[nH]c2ccc(Cl)cc2c1CC(=O)N1CCN(c2ccccc2)CC1	D1 allo mod 3.06 | D1 mod confirm inactive | D1 ag no DA inactive | Isoprot counter inactive
Cc1cccc(-n2nnc(C(=O)NC3CCCc4ccccc43)c2N)c1 (stereo not given)	none
Cc1noc(NS(=O)(=O)c2ccc(NC(=O)Nc3ccc(Cl)c(Cl)c3)cc2)c1C	none
Cn1c(SCc2nc(-c3ccc(Cl)cc3)no2)nnc1-c1ccco1	none
COc1ccccc1-c1nc(-c2ccncc2)no1	none
CCn1c2ccccc2c2nc3ccccc3nc21	D1 allo mod 5.61 | D1 mod confirm 15700 | Isoprot counter inactive
CN(C)C(CNC(=O)c1cccnc1Sc1ccccc1)c1ccco1 (stereo not given)	D1 allo mod 6.6 | D1 mod confirm 8824 | Isoprot counter 2876
CCCn1c(SCC(=O)Nc2ccccc2-c2ccccc2)nnc1-c1ccoc1C	none
C/C=C/CSc1nc2c(c(=O)[nH]c(=O)n2C)n1Cc1ccc(C)cc1	D1 allo mod 20 | D1 mod confirm 16484 | D1 ag no DA inactive | Isoprot counter 6200
COc1ccc(/C=C(/C#N)c2cccnc2)cc1OC	D1 allo mod 33.9 | D1 mod confirm 21544 | D1 ag no DA inactive | Isoprot counter 5004
CCSc1nc(N2CCOCC2)c2ccccc2n1	D1 allo mod 10 | D1 mod confirm 15840 | Isoprot counter 3736
COc1ccc(NC(=O)c2cccc(Cn3cc(Br)cn3)c2)cn1	none
NS(=O)(=O)c1ccc(CCNC2CC(=O)N(CCc3ccccc3)C2=O)cc1 (stereo not given)	D1 allo mod 2.27 (no result: S1P1 ag pot) | D1 mod confirm inactive | D1 ag no DA inactive | Isoprot counter inactive
CC1(C(=O)NC2CCCCC2)CCC(=O)N1Cc1cccnc1 (stereo not given)	D1 allo mod 7.47 | D1 mod confirm inactive | D1 ag no DA inactive | Isoprot counter inactive
CCOc1ccc2nc(SCC#N)c(C#N)cc2c1	none
COC(=O)C1CCCN1C(C(=O)NC1CCCCC1)c1ccc(Cl)cc1 (stereo not given)	none
